Experimental data taken from ChEMBL document CHEMBL4177714, “Assessment of a pretomanid analogue library for African trypanosomiasis: Hit-to-lead studies on 6-substituted 2-nitro-6,7-dihydro-5H-imidazo[2,1-b][1,3]thiazine 8-oxides” (Bioorg Med Chem Lett, 2018).
Converted amounts (≈) assume the structure as drawn. Blank lines part the entries; values can stand above or below the molecule they belong to.

Legend:
[1] = Apparent permeability in MDCK2-MDR1 cells at 3 uM incubated over 150 mins at 37 degC by LC-MS/MS method; assay type: ADME, cell-based, Canis lupus familiaris; details: dog, MDCK-MDR1
How it was run: (§1)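 MDCK-MDR1 monolayer, apical-to-basolateral transport of compound at 3 μM, run with and without P-gp inhibitor GF120918 (2 μM). Apparent permeability (Papp) recorded; absorption quotient AQ = (Papp+918 − Papp)/Papp+918. Propranolol served as CNS-positive reference.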

[2] = Selectivity index, ratio of IC50 for cytotoxicity against mouse L929 cells to IC50 for antitrypanosomal activity against Trypanosoma brucei brucei 427 bloodstream forms; assay type: toxicity, cell-based; details: read-out: Ratio IC50
Mus musculus = assay: Time duration during which drug level in brain stays at or above MIC for antitrypanosomal activity against Trypanosoma brucei brucei TREU 667 infected in Webster mouse at 25 mg/kg, po bid; assay type: ADME, organism-based; details: in vivo
[3] = Half life in mouse liver S9 subcellular fraction; assay type: ADME
How it was run: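 Metabolic stability: compounds incubated 1 h with CD-1 mouse liver S9 subcellular fractions; half-life derived.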

[4] = Absorption quotient in MDCK2-MDR1 cells assessed as (Papp + GF120918 - Papp)/(Papp + GF120918) ratio at 3 uM incubated over 150 mins at 37 degC in presence of P-gp inhibitor GF120918 by LC-MS/MS method; assay type: ADME, cell-based, Canis lupus familiaris; details: dog, mdck-mdr1, 2.5 h; how it was run: as §1
[5] = Selectivity index, ratio of IC50 for cytotoxicity against human MRC5 cells to IC50 for antitrypanosomal activity against Trypanosoma brucei brucei 427 bloodstream forms; assay type: toxicity, cell-based; details: read-out: Ratio IC50
How it was run: (§2)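 IC50 for growth inhibition of T. b. brucei 427, with cytotoxicity measured against human lung fibroblasts (MRC-5). Means of two or more independent experiments. Selectivity index is MRC-5 IC50 over T. b. brucei IC50.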

[6] = Ratio of drug level in brain to plasma in CD1 mouse at 78 mg/kg, po after 0.25 to 24 hrs by LC-MS/MS method; assay type: ADME, organism-based; details: read-out: BPR
[7] = tested on: Trypanosoma brucei brucei; assay: Antitrypanosomal activity against Trypanosoma brucei brucei 427 bloodstream forms; assay type: functional, organism-based; how it was run: as §2
[8] = tested on: Trypanosoma brucei brucei; assay: Antitrypanosomal activity against Trypanosoma brucei brucei TREU 667 infected in Swiss Webster mouse assessed as infection cure rate at 25 mg/kg, po qd for 7 days starting 21 days post-infection (reference value: 0%); assay type: functional
[9] = tested on: Trypanosoma brucei brucei; assay: Antitrypanosomal activity against Trypanosoma brucei brucei TREU 667 infected in Swiss Webster mouse assessed as infection cure rate at 10 mg/kg, ip administered as single dose on day 21 post-infection (reference value: 0%); assay type: functional
How it was run: (§3)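 CNS (stage 2) model: mice infected with T. b. brucei TREU 667. Berenil given as a single i.p. dose of 10 mg/kg on day 4 or on day 21 post-infection. Cure rate and mean relapse time recorded against vehicle-treated controls.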

[10] = tested on: Trypanosoma brucei brucei; assay: Antitrypanosomal activity against Trypanosoma brucei brucei TREU 667 infected in Swiss Webster mouse assessed as infection cure rate at 10 mg/kg, ip administered as single dose on day 4 post-infection (reference value: 0%); assay type: functional; how it was run: as §3
[11] = tested on: Trypanosoma brucei brucei; assay: Antitrypanosomal activity against Trypanosoma brucei brucei TREU 667 infected in Swiss Webster mouse assessed as mean relapse time at 10 mg/kg, ip administered as single dose on day 21 post-infection (reference value: 31 days); assay type: functional; how it was run: as §3
[12] = tested on: Trypanosoma brucei brucei; assay: Antitrypanosomal activity against Trypanosoma brucei brucei TREU 667 infected in Swiss Webster mouse assessed as infection cure rate at 200 mg/kg, po qd for 5 days; assay type: functional

Papp A→B at 2.5 h, 3 µM [1]: 3.5 ×10⁻⁶ cm/s
Compound: O=[N+]([O-])c1cn2c(n1)OC[C@@H](OCC#Cc1ccc(-c3ccc(C(F)(F)F)cc3)cn1)C2
selectivity ratio [2]: > 19

Compound: O=[N+]([O-])c1cn2c(n1)OC[C@@H](Oc1cc(-c3ccc(C(F)(F)F)nc3)ccn1)C2
selectivity ratio [2]: > 3.6

Time (Mus musculus): 12 h
Compound: O=C(Nc1ccc2c(c1)B(O)OC2)c1ccc(F)cc1C(F)(F)F

Papp A→B at 2.5 h, 3 µM [1]: 7.4 ×10⁻⁶ cm/s
Compound: O=[N+]([O-])c1cn2c(n1)OCC(COc1ccc(-c3ccc(OC(F)(F)F)cc3)nc1)C2 (stereo not given)
selectivity ratio [2]: > 12

Papp A→B at 2.5 h, 3 µM [1]: 11.7 ×10⁻⁶ cm/s
Compound: O=[N+]([O-])c1cn2c(n1)OCC(COc1ccc(-c3ccc(C(F)(F)F)cc3)nc1)C2 (stereo not given)
selectivity ratio [2]: > 36

t1/2 [3]: 50 min
Compound: CC1(COCc2ccc(OCc3ccccc3)cc2)Cn2cc([N+](=O)[O-])nc2[S+]1[O-] (stereo not given)
selectivity ratio [2]: > 77

Compound: COc1ccc(-c2ccc(O[C@@H]3COc4nc([N+](=O)[O-])cn4C3)nc2)cn1
selectivity ratio [2]: > 3.7

Compound: O=[N+]([O-])c1cn2c(n1)OC[C@@H](OCCCc1ccc(-c3ccc(Oc4ccc(C(F)(F)F)cc4)cc3)cc1)C2
selectivity ratio [2]: > 43

Ratio [4]: 0 | t1/2 [3]: 31 min
Compound: CC1(COCc2ccc(OCc3ccccc3)cc2)Cn2cc([N+](=O)[O-])nc2S1 (stereo not given)
selectivity ratio [2]: > 4.5

t1/2 [3]: 67 min
Compound: O=[N+]([O-])c1cn2c(n1)SC(COCc1ccc(OCc3ccccc3)cc1)C2 (stereo not given)
selectivity ratio [2]: > 22

Compound: O=[N+]([O-])c1cn2c(n1)[S@+]([O-])C[C@@H](OCc1ccc(OC(F)(F)F)cc1)C2
selectivity ratio [2]: > 143

Compound: O=[N+]([O-])c1cn2c(n1)[S+]([O-])CC(OCc1ccc(-c3ccc(OC(F)(F)F)cc3)cn1)C2 (stereo not given)
selectivity ratio [5]: > 500

t1/2 [3]: 38 min
Compound: CN1CC(OCc2ccc(OCc3ccccc3)cc2)Cn2nc([N+](=O)[O-])cc21 (stereo not given)
selectivity ratio [2]: > 3.3

Compound: O=[N+]([O-])c1cn2c(n1)[S+]([O-])CC(OCc1ccc(OC(F)(F)F)cc1)C2 (stereo not given)
selectivity ratio [2]: > 63

Compound: O=[N+]([O-])c1cn2c(n1)[S+]([O-])CC(OCc1ccc(OCc3ccccc3)cc1)C2 (stereo not given)
selectivity ratio [2]: > 667

Compound: O=[N+]([O-])c1cn2c(n1)S(=O)(=O)CC(OCc1ccc(OC(F)(F)F)cc1)C2 (stereo not given)
selectivity ratio [2]: > 11

Papp A→B at 2.5 h, 3 µM [1]: 3.69 ×10⁻⁶ cm/s
Compound: O=[N+]([O-])c1cn2c(n1)S(=O)(=O)CC(OCc1ccc(OCc3ccccc3)cc1)C2 (stereo not given)
selectivity ratio [2]: > 303

Kp [6]: 2 to 3
Compound: O=[N+]([O-])c1cn2c(n1)OC[C@@H](NCc1ccc(OC(F)(F)F)cc1)C2
selectivity ratio [2]: > 13

Time (Mus musculus): 24 h | IC50 [7]: 0.29 µg/mL (≈ 0.79 µM)
Compound: CC1(C)OB(O)c2cc(NC(=O)c3ccc(F)cc3C(F)(F)F)ccc21 [ACOZIBOROLE]
Activity [8]: 100%

Compound: CC(=O)NCC(=O)O.CC(=O)NCC(=O)O.N=C(N)c1ccc(/N=N/Nc2ccc(C(=N)N)cc2)cc1 [DIMINAZENE DIACETURATE]
Activity [9]: 0% | Activity [10]: 100% | Time [11]: 41 days

Compound: CSc1ccc(OCc2ncc([N+](=O)[O-])n2C)cc1 [FEXINIDAZOLE]
Activity [12]: 88%
